# INS-1E rescue = protection of INS-1E cells from cytokine death, primary screen, ATP luminescence, single point; INS-1E cytokine-induced death, 48 h; normalised: neutral wells 0, positive control 100; protection from cytokine-induced ATP loss, % at 10 µM; actives 0.1% (n = 20,000); AID 488910, 2010;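 active means mean replicate protection from cytokine-induced ATP loss at least 50% and at least 75% of replicates each reaching 50%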
#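 assay system = INS-1E rat insulinoma cells | amount = 8000 cells per well | medium = phenol-red-free RPMI with 5% fetal bovine serum | doses = one compound concentration, pin transfer | timing = 48 h cytokine plus compound treatment, 10 min reagent incubation | also added = IL-1β, TNF-α and IFN-γ cytokine mix | signal = CellTiter-Glo luminescence measuring cellular ATP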
# T cruzi HTS = inhibitors of intracellular Trypanosoma cruzi, primary screen, cell-based, plate reader, single point, set 2; intracellular Trypanosoma cruzi in host cells; activity score (inhibition), % at 5.01 µM; actives 4.9% (n = 22,000); in the data active means activity score above about 55%;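 further: parasites and compound incubated about four days before reading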
# A1 apoptosis 2 = A1 inhibitors via caspase activation, primary screen, cell-based, luminescence, HTS, two replicates; MEF A1-2A-BIM cells, caspase-Glo luminescence, 3 h; percent of clofoctol response, DMSO zero; caspase activation, % (no concentration beside the values); 24,000 tested, under 10 active; in the data active means caspase activation above about 5.9%
#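 Material: mouse embryonic fibroblasts co-expressing A1 and BIM (A1-2A-BIM), primed for A1 dependence / Quantity: 2500 cells/well / Buffer or medium: RPMI-1640 growth medium with 10% FBS / Doses: 50 nL compound per well, pinned / Schedule: 3 h compound exposure at 37 °C / Signal: Caspase-Glo luminescence (DEVD substrate) / Measure: Caspase-3/7 activation, seen as rise in luminescence signal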
# Numbers stand for hits; – = inactive; · = not tested or not shown. This is one part of a sample in which hits are shown more often than they occur.
SMILES,INS-1E rescue,T cruzi HTS,A1 apoptosis 2
O=C(CCCCCC(=O)N/N=C/c1c(F)c(F)c(F)c(F)c1F)NO,·,·,–
C[C@@H]1CN([C@@H](C)CO)C(=O)CCCn2nncc2CO[C@H]1CN(C)Cc1ccc(-c2ccccc2)cc1,·,–,·
C[C@@H]1CCCCO[C@H](CN(C)C)[C@H](C)CN([C@@H](C)CO)C(=O)c2cc(NC(=O)CCC(F)(F)F)ccc2O1,·,·,–
C[C@@H]1CN([C@@H](C)CO)C(=O)c2cc(NC(=O)Nc3ccccc3)ccc2O[C@@H](C)CCCCO[C@@H]1CN(C)Cc1ccc(C(F)(F)F)cc1,·,·,–
C[C@@H]1CN([C@H](C)CO)C(=O)CCCn2nncc2CO[C@@H]1CN(C)Cc1ccc(-c2ccccc2)cc1,·,60,·
C[C@@H]1CN([C@H](C)CO)C(=O)c2cccc(NC(=O)Nc3ccccc3)c2O[C@@H]1CN(C)S(=O)(=O)c1ccccc1,–,–,·
C[C@@H]1CCCCO[C@H](CN(C)CC2CCCCC2)[C@@H](C)CN([C@H](C)CO)C(=O)c2cc(NS(=O)(=O)c3ccc(Cl)cc3)ccc2O1,–,–,–
C[C@@H]1CCCCO[C@H](CN(C)Cc2ccncc2)[C@H](C)CN([C@@H](C)CO)C(=O)c2cc(NS(=O)(=O)c3ccccc3)ccc2O1,·,·,–
C[C@@H]1CN([C@@H](C)CO)C(=O)c2cc(NC(=O)Nc3ccc(C(F)(F)F)cc3)ccc2O[C@H]1CN(C)S(=O)(=O)c1ccc(F)cc1,–,–,–
C[C@@H]1CN([C@@H](C)CO)C(=O)c2cc(NC(=O)Nc3ccc(C(F)(F)F)cc3)ccc2O[C@H]1CN(C)S(=O)(=O)c1ccccc1,–,68,–
C[C@H]1CN([C@@H](C)CO)C(=O)Cc2cc(NC(=O)CCC(F)(F)F)ccc2O[C@@H]1CN(C)Cc1ccc(Oc2ccccc2)cc1,–,59,–
O=C(CCCCCCC(=O)Nc1ccccc1O)N/N=C/c1ccc([N+](=O)[O-])s1,–,89,–
C[C@@H]1CN([C@@H](C)CO)C(=O)c2cccc(NC(=O)c3ccc(-c4nccs4)cc3)c2O[C@H]1CN(C)C(=O)Nc1ccc(C(F)(F)F)cc1,–,67.9,·
C[C@@H]1CN([C@H](C)CO)C(=O)c2cc(NS(=O)(=O)c3ccc(F)cc3)ccc2O[C@@H]1CN(C)Cc1ccc(C(=O)Nc2ccccc2N)cc1,–,–,·
C[C@@H]1CCCCO[C@H](CN(C)S(=O)(=O)c2ccccc2)[C@@H](C)CN([C@@H](C)CO)C(=O)c2cc(NC(=O)Nc3ccc(C(F)(F)F)cc3)ccc2O1,·,·,–
C[C@@H]1CN([C@H](C)CO)C(=O)Cc2cc(NC(=O)Nc3ccc(C(F)(F)F)cc3)ccc2O[C@H]1CN(C)Cc1ccc(Cl)c(Cl)c1,–,–,·
Cc1ccc(S(=O)(=O)Nc2ccc3c(c2)CC(=O)N([C@@H](C)CO)C[C@H](C)[C@H](CN(C)Cc2ccc(-c4ccccc4)cc2)O3)cc1,–,–,–
COC(=O)CCCCCCC(=O)N/N=C/C1=CC[C@H]2C[C@@H]1C2(C)C,–,–,–
C[C@H]1CN([C@@H](C)CO)C(=O)Cc2cc(NS(=O)(=O)c3ccc(Cl)cc3)ccc2O[C@@H]1CN(C)Cc1ccc(-c2ccccc2)cc1,–,61,·
C[C@@H]1CCCCO[C@@H](CN(C)Cc2ccc(C(=O)Nc3ccccc3N)cc2)[C@@H](C)CN([C@H](C)CO)C(=O)c2cc(NS(C)(=O)=O)ccc2O1,–,56,–
Cc1ccc(S(=O)(=O)N(C)C[C@H]2Oc3ccc(NC(=O)Nc4ccc(C(F)(F)F)cc4)cc3C(=O)N([C@@H](C)CO)C[C@H]2C)cc1,–,64,–
COc1ccc(S(=O)(=O)Nc2ccc3c(c2)C(=O)N([C@@H](C)CO)C[C@H](C)[C@@H](CN(C)C(=O)Nc2ccc4c(c2)OCO4)O3)cc1,–,–,·
C[C@@H]1CN([C@H](C)CO)C(=O)Cc2cc(NC(=O)Cc3cn(C)c4ccccc34)ccc2O[C@H]1CN(C)S(=O)(=O)c1ccccc1,–,–,·
COC(=O)c1ccc([C@@H]2C=C(C(=O)O)O[C@H](OCCCCO)C2)cc1,·,·,–
C=CCNC(=O)[C@H]1[C@@H]2C(=O)O[C@@H](c3ccccc3)[C@@H](c3ccccc3)N2[C@@H](c2ccccc2OCCO)[C@]12C(=O)Nc1ccc(C#CC3=CCCCC3)cc12,·,·,–
SMILES,INS-1E rescue,T cruzi HTS,A1 apoptosis 2
C[C@@H]1CCCCO[C@@H](CN(C)C(=O)Nc2ccc(C(F)(F)F)cc2)[C@@H](C)CN([C@H](C)CO)C(=O)c2cc(NS(=O)(=O)c3ccccc3)ccc2O1,–,61,·
C[C@@H]1CN([C@H](C)CO)C(=O)Cc2cc(NC(=O)Cc3ccccc3)ccc2O[C@H]1CN(C)Cc1ccc(C(=O)Nc2ccccc2N)cc1,–,–,–
C[C@H]1CN([C@@H](C)CO)C(=O)c2cccc(NC(=O)c3ccncc3)c2O[C@H]1CN(C)Cc1ccc(-c2ccccc2)cc1,–,72.4,–
O=C(NO)c1ccc(C(=O)N/N=C/c2cc(O)ccc2[N+](=O)[O-])cc1,–,–,–
COc1ccc(NC(=O)Nc2cccc3c2O[C@@H](CN(C)CC2CC2)[C@H](C)CN([C@H](C)CO)C3=O)cc1,–,–,–
COc1ccc(NC(=O)Nc2cccc3c2O[C@H](CN(C)Cc2ccc(C(=O)Nc4ccccc4N)cc2)[C@H](C)CN([C@@H](C)CO)C3=O)cc1,–,–,·
C[C@H]1CN([C@@H](C)CO)C(=O)c2cc(NS(=O)(=O)c3ccc(F)cc3)ccc2O[C@@H]1CN(C)C,–,–,·
COC(=O)CCCCCCC(=O)N/N=C/c1ccc(O)cc1Br,–,–,–
C[C@@H]1CCCCO[C@H](CN(C)Cc2ccc(C(F)(F)F)cc2)[C@@H](C)CN([C@H](C)CO)C(=O)c2cc(NC(=O)NC3CCCCC3)ccc2O1,–,–,·
[N-]=[N+]=NCc1ccccc1C[C@]1(C(=O)NCC(O)CO)N=C(c2ccc(OCCCO)cc2)O[C@H]1c1ccccc1 (stereo partly specified),·,·,–

# Screening results deposited in PubChem by Broad Institute.
